This is an account of results in ChEMBL document CHEMBL1138570, “2-Acylhydrazino-5-arylpyrrole derivatives: synthesis and antifungal activity evaluation” (Eur J Med Chem, 2009).

In brackets after ≈: the same amount, converted by molar mass.

Holding throughout (assay type): functional
Assay [1] concerns Candida albicans. In words: Antimicrobial activity against Candida albicans ATCC 10231 after 72 hrs by broth microdilution method. As to conditions: ATCC 10231, 72 h. A digest of the protocol: (§1)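 MFC: after MIC reading, a sample from each well was plated on Sabouraud dextrose agar and incubated 72 h at 35 °C. MFC was taken as the minimum concentration killing >99% of the original inoculum. The MIC step was NCCLS broth microdilution in MOPS-buffered RPMI 1640 (pH 7.0), with 2 ×10⁴ cells/mL, overnight at 35 °C.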

Assay [2] has as its system Candida parapsilosis. In words: Antimicrobial activity against Candida parapsilosis by broth microdilution method. As to conditions: Lodderomyces parapsilosis. A digest of the protocol:
(§2)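 MIC by NCCLS broth microdilution. Medium was RPMI 1640 with L-glutamine, buffered with 0.165 M MOPS at pH 7.0. Twofold drug dilutions ran 0.008–200 mg/L. Inoculum was set spectrophotometrically to 10⁶ CFU/mL, then diluted in medium to 2 ×10⁴ cells/mL. Plates were incubated overnight at 35 °C in humid air, agitated, and read visually and at 450 nm.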
In general terms: Broth dilution looks for growth in wells or tubes with falling amounts of substance.

Assay [3] relates to Pichia kudriavzevii. In words: Antimicrobial activity against Candida krusei by broth microdilution method. Put shortly:
as §2

In assay [4] the test system is Nakaseomyces glabratus. In words: Antimicrobial activity against Candida glabrata by broth microdilution method. Put shortly:
as §2

The test system of assay [5] is Candida parapsilosis. As to the kind of experiment: Antimicrobial activity against Candida parapsilosis after 72 hrs by broth microdilution method. As to conditions: Lodderomyces parapsilosis. A digest of the protocol: as §1
The subject of assay [6] is Pichia kudriavzevii. In words: Antimicrobial activity against Candida krusei after 72 hrs by broth microdilution method. A digest of the protocol: as §1
Assay [7] concerns Nakaseomyces glabratus. As to the kind of experiment: Antimicrobial activity against Candida glabrata after 72 hrs by broth microdilution method. Put shortly: as §1
Assay [8] concerns Candida albicans. As to the kind of experiment: Antimicrobial activity against Candida albicans ATCC 10231 by broth microdilution method. Put shortly:
as §2

On to `CCOC(=O)NNc1[nH]c(-c2ccc(C)cc2)cc1C(=O)OCC`, for which the MFC against Candida albicans [1] is 6.25 µg/mL (≈ 18.9 µM); against Candida parapsilosis [5], over 100 µg/mL; against Pichia kudriavzevii [6], over 100 µg/mL; with Nakaseomyces glabratus [7], 25 µg/mL (≈ 75.4 µM). The minimal inhibitory concentration (MIC) with Candida parapsilosis [2] came to 100 µg/mL (≈ 302 µM); in the assay on Pichia kudriavzevii [3] it was 100 µg/mL (≈ 302 µM); against Nakaseomyces glabratus [4] it was 3.12 µg/mL (≈ 9.42 µM); in the assay with Candida albicans [8] it was 6.25 µg/mL (≈ 18.9 µM).

Turning to `CCOC(=O)NNc1[nH]c(-c2ccc(OC)cc2)cc1C(=O)OCC`, the minimum fungicidal concentration (MFC) against Candida albicans [1] came out at 3.12 µg/mL (≈ 8.98 µM); against Candida parapsilosis [5] it was 25 µg/mL (≈ 72 µM); in the assay with Pichia kudriavzevii [6], 100 µg/mL (≈ 288 µM); against Nakaseomyces glabratus [7], 25 µg/mL (≈ 72 µM). Further, the minimum inhibitory concentration (MIC) against Candida parapsilosis [2] amounted to 6.25 µg/mL (≈ 18 µM); in the assay on Pichia kudriavzevii [3] it was 12.5 µg/mL (≈ 36 µM); with Nakaseomyces glabratus [4] it was 6.25 µg/mL (≈ 18 µM); against Candida albicans [8], 3.12 µg/mL (≈ 8.98 µM).

For the compound `CCOC(=O)c1cc(-c2ccc(C)cc2)[nH]c1NNC(=O)C(C)C`, the MFC with Candida albicans [1] is 12.5 µg/mL (≈ 37.9 µM); against Candida parapsilosis [5], over 100 µg/mL; with Pichia kudriavzevii [6], 100 µg/mL (≈ 304 µM); in the assay on Nakaseomyces glabratus [7], over 100 µg/mL. The minimal inhibitory concentration (MIC) against Candida parapsilosis [2] is 25 µg/mL (≈ 75.9 µM); against Pichia kudriavzevii [3], 25 µg/mL (≈ 75.9 µM); against Nakaseomyces glabratus [4], over 100 µg/mL; against Candida albicans [8] it was 6.25 µg/mL (≈ 19 µM).

For the compound `CCOC(=O)c1cc(-c2ccc(OC)cc2)[nH]c1NNC(=O)C(C)C`, the minimum fungicidal concentration (MFC) was 12.5 µg/mL (≈ 36.2 µM) against Candida albicans [1], over 100 µg/mL in the assay with Candida parapsilosis [5], over 100 µg/mL against Pichia kudriavzevii [6] and over 100 µg/mL in the assay on Nakaseomyces glabratus [7]. Besides, the MIC against Candida parapsilosis [2] was 6.25 µg/mL (≈ 18.1 µM); in the assay on Pichia kudriavzevii [3], 12.5 µg/mL (≈ 36.2 µM); against Nakaseomyces glabratus [4] it was over 100 µg/mL; against Candida albicans [8], 6.25 µg/mL (≈ 18.1 µM).

On to `CCOC(=O)c1cc(-c2ccccc2)[nH]c1NNC(=O)C(C)C`, for which the minimum fungicidal concentration (MFC) with Candida albicans [1] is over 100 µg/mL; against Candida parapsilosis [5], 100 µg/mL (≈ 317 µM); against Pichia kudriavzevii [6] it was over 100 µg/mL; against Nakaseomyces glabratus [7], 12.5 µg/mL (≈ 39.6 µM). For the same compound, the MIC against Candida parapsilosis [2] was 25 µg/mL (≈ 79.3 µM); with Pichia kudriavzevii [3] it was over 100 µg/mL; in the assay with Nakaseomyces glabratus [4], 6.25 µg/mL (≈ 19.8 µM); in the assay on Candida albicans [8] it was over 100 µg/mL.

For `COc1ccc(-c2cc(C#N)c(NNC(=O)C(C)C)[nH]2)cc1`, the minimal fungicidal concentration (MFC) in the assay on Candida albicans [1] was 3.12 µg/mL (≈ 10.5 µM); in the assay on Candida parapsilosis [5], over 100 µg/mL; with Pichia kudriavzevii [6], over 100 µg/mL; against Nakaseomyces glabratus [7], over 100 µg/mL. Further, the minimum inhibitory concentration (MIC) against Candida parapsilosis [2] turned out to be 25 µg/mL (≈ 83.8 µM); against Pichia kudriavzevii [3], 50 µg/mL (≈ 168 µM); in the assay on Nakaseomyces glabratus [4] it was 50 µg/mL (≈ 168 µM); with Candida albicans [8] it was 3.12 µg/mL (≈ 10.5 µM).

As for `CCC(=O)NNc1[nH]c(-c2ccccc2)cc1C#N`, the MFC in the assay on Candida albicans [1] came to 6.25 µg/mL (≈ 24.6 µM); against Candida parapsilosis [5], 12.5 µg/mL (≈ 49.2 µM); with Pichia kudriavzevii [6], 12.5 µg/mL (≈ 49.2 µM); with Nakaseomyces glabratus [7], 12.5 µg/mL (≈ 49.2 µM). Further, the MIC is 3.12 µg/mL (≈ 12.3 µM) in the assay on Candida parapsilosis [2], 1.56 µg/mL (≈ 6.13 µM) against Pichia kudriavzevii [3], 3.12 µg/mL (≈ 12.3 µM) in the assay with Nakaseomyces glabratus [4] and 3.12 µg/mL (≈ 12.3 µM) with Candida albicans [8].

Consider `CCCC(=O)NNc1[nH]c(-c2ccccc2)cc1C(=O)OCC`, for which the MFC is 12.5 µg/mL (≈ 39.6 µM) against Candida albicans [1], over 100 µg/mL in the assay with Candida parapsilosis [5], over 100 µg/mL in the assay on Pichia kudriavzevii [6] and over 100 µg/mL with Nakaseomyces glabratus [7]. Further, the MIC against Candida parapsilosis [2] is 100 µg/mL (≈ 317 µM); in the assay on Pichia kudriavzevii [3] it was over 100 µg/mL; against Nakaseomyces glabratus [4] it was over 100 µg/mL; against Candida albicans [8], 12.5 µg/mL (≈ 39.6 µM).

Take `CCOC(=O)c1cc(-c2ccc(Cl)cc2)[nH]c1NNC(C)=O`: the MFC against Candida albicans [1] was over 100 µg/mL; in the assay with Candida parapsilosis [5], 25 µg/mL (≈ 77.7 µM); in the assay with Pichia kudriavzevii [6], 50 µg/mL (≈ 155 µM); against Nakaseomyces glabratus [7], over 100 µg/mL. Besides, the MIC in the assay on Candida parapsilosis [2] was 12.5 µg/mL (≈ 38.8 µM); against Pichia kudriavzevii [3], 25 µg/mL (≈ 77.7 µM); against Nakaseomyces glabratus [4], over 100 µg/mL; with Candida albicans [8], over 100 µg/mL.

Regarding `CCOC(=O)c1cc(-c2ccc(C)cc2)[nH]c1NNC(=O)Cc1ccc(OC)cc1`, the MFC in the assay with Candida albicans [1], with Candida parapsilosis [5], in the assay with Pichia kudriavzevii [6] and in the assay with Nakaseomyces glabratus [7] was over 100 µg/mL throughout. Moreover, the minimal inhibitory concentration (MIC) is 100 µg/mL (≈ 245 µM) against Candida parapsilosis [2], 100 µg/mL (≈ 245 µM) in the assay on Pichia kudriavzevii [3], over 100 µg/mL against Nakaseomyces glabratus [4] and over 100 µg/mL in the assay with Candida albicans [8].

Regarding `CCOC(=O)c1cc(-c2ccc(Cl)cc2)[nH]c1NNC(=O)Cc1ccc(OC)cc1`, the MFC against Candida albicans [1], in the assay on Candida parapsilosis [5], in the assay with Pichia kudriavzevii [6] and in the assay with Nakaseomyces glabratus [7] was over 100 µg/mL in each case. Moreover, the minimal inhibitory concentration (MIC) in the assay on Candida parapsilosis [2], against Pichia kudriavzevii [3], in the assay on Nakaseomyces glabratus [4] and against Candida albicans [8] was over 100 µg/mL each time.

Take `CCOC(=O)c1cc(-c2ccc(OC)cc2)[nH]c1NNC(C)=O`: the minimum fungicidal concentration (MFC) with Candida albicans [1] is 3.12 µg/mL (≈ 9.83 µM); in the assay with Candida parapsilosis [5], 50 µg/mL (≈ 158 µM); against Pichia kudriavzevii [6], 25 µg/mL (≈ 78.8 µM); with Nakaseomyces glabratus [7] it was 12.5 µg/mL (≈ 39.4 µM). The MIC against Candida parapsilosis [2] was 50 µg/mL (≈ 158 µM); against Pichia kudriavzevii [3], 12.5 µg/mL (≈ 39.4 µM); in the assay on Nakaseomyces glabratus [4] it was 6.25 µg/mL (≈ 19.7 µM); with Candida albicans [8], 3.12 µg/mL (≈ 9.83 µM).

Turning to `CCOC(=O)c1cc(-c2ccc(Cl)cc2)[nH]c1NNC(=O)C(C)C`, the minimal fungicidal concentration (MFC) against Candida albicans [1], with Candida parapsilosis [5], with Pichia kudriavzevii [6] and against Nakaseomyces glabratus [7] was over 100 µg/mL each time. Besides, the MIC in the assay with Candida parapsilosis [2], with Pichia kudriavzevii [3], against Nakaseomyces glabratus [4] and in the assay on Candida albicans [8] was over 100 µg/mL each time.

For orientation: MFC means the lowest tested concentration that kills the fungus rather than only halting it. A lower MFC goes with greater fungicidal potency. Usually MIC stands for the lowest concentration found to suppress growth.
